According to publication PMC4957400 (MedChemComm, 2016):
Entries after “also recorded” stand apart in the source; their conditions may differ. Numbered stars: 1 amine (or outer) side, 2 acyl side, 3 side chain; on linkers, the order of the positions; unused ones are H or OH. Suc = O=C(CCC(=O)[*:2])[*:1]

Tests used:
HIV-1 RRE IIB RNA = test: Dissociation constants by electrophoretic mobility shift assay; assay type: binding; details: EMSA, average of at least three experiments
[1] = test system: HIV-1 capsid protein p24 production; assay type: cell-based; details: p24 ELISA; for suppression of HIV replication / inhibition of p24 / inhibition of the production of p24: initial screen; for suppression of HIV replication / inhibition of p24: 100 μM; for inhibition of the production of p24: 10 μM; for inhibition of p24 expression: 40 μM
wild-type RRE IIB RNA = details: EMSA; cited from earlier work
[2] = test system: U87 CXCR4 human glioblastoma cell line stably transfected with CD4 and CXCR4; test: MTT toxicity assay; assay type: cell-based; details: for toxicity (MTT assay): U87 CXCR4 cells, concentrations up to 100 μM; for cell viability (MTT assay in parallel with second p24 screening): at 40 μM
Method in brief: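 MTT viability read in U87 human glioblastoma cells stably transfected with CD4 and CXCR4, with cells receiving no compound as the control. It was run as a toxicity screen of test peptides and again in parallel with the second p24 ELISA screen of HIV replication.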

Substance	Kd (HIV-1 RRE IIB RNA)	suppression of HIV replication / inhibition of p24 [1]	also measured
(KKBBAK)2*LLKY [Peptide A8]	660 ± 90 nM	–	–
(KKK)2*LKBBAKBBAY [Peptide A1]	280 ± 80 nM	greatly suppressed HIV replication; also recorded: complete or virtually complete inhibition of p24	–
(KKKBBA)2*KLKBBAY [Peptide A9]	120 ± 40 nM	–	–
(KLK)2*KKKBBAY [Peptide A11]	1430 ± 870 nM	–	inhibition of the production of p24 [1]: 40%
(KLK)2*LKKBBAY [Peptide A10]	300 ± 40 nM	–	–
(KKK)2*KACRLKY [Peptide A3]	140 ± 50 nM	greatly suppressed HIV replication	–
Suc-TRQARRNRRRRWRERQRAAAAR-NH2 [Rev17]	–	–	Kd (wild-type RRE IIB RNA): 100 nM
(KKK)2*KLKACRY [Peptide A4]	20 ± 4 nM	greatly suppressed HIV replication; also recorded: complete or virtually complete inhibition of p24	toxicity (MTT assay) [2]: slight toxicity
(KKACRK)2*KLKBBAY [Peptide A7]	70 ± 30 nM	greatly suppressed HIV replication; also recorded: complete or virtually complete inhibition of p24	toxicity (MTT assay) [2]: cytotoxicity in a dose-dependent manner; also recorded: moderate toxicity; cell viability (MTT assay in parallel with second p24 screening) [2]: confirmed cell viability; inhibition of p24 expression [1]: approximately 90%; inhibition of the production of p24 [1]: 60%
(KKL)2*KKBBAKBBAY [Peptide A14]	170 ± 50 nM	–	–
(KACRKK)2*KLKBBAY [Peptide A6]	60 ± 10 nM	greatly suppressed HIV replication; also recorded: complete or virtually complete inhibition of p24	toxicity (MTT assay) [2]: slight toxicity; also recorded: nearly non-toxic; cell viability (MTT assay in parallel with second p24 screening) [2]: confirmed cell viability; inhibition of p24 expression [1]: approximately 90%
(KKK)2*LKBBALY [Peptide A2]	130 ± 30 nM	–	–
(KKL)2*LKKBBAY [Peptide A12]	330 ± 100 nM	–	–
(LLK)2*KKBBAKY [Peptide A13]	210 ± 30 nM	–	–
